Most compounds without a hit are left out; they make up all but 5.9% or so of the library.
KDM4C inh = KDM4C (human) demethylase inhibition; AID 720574; hit rate 0.15% among 96,000; GST-KDM4C 2-372, H3K9me3 peptide, LANCE TR-FRET; Q9H3R0; inhibition, % at 12.5 µM;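 active means mean replicate inhibition above about 25%, with at least 55% of replicates also reaching it, limit read from the data, passing the limit was not always enough; inconclusive means only one of those two conditions met; inactive means neither condition met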
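System – N-terminal GST-fused human GASC-1 (KDM4C) fragment, residues 2-372 · Input – enzyme final amount 10 nM · Technique – LANCE TR-FRET, Eu antibody, ULight-streptavidin, EDTA, ex 340 nm, em 618/671 nm · Medium – HEPES buffer, pH 7.5, plus ascorbate · Incubation – enzyme reaction 30 min, then detection 60 min, both room temperature · Reagent – H3K9me3 peptide with Fe(II)/2OG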
IDH1 mut inh = IDH1 R132H (human) inhibition. O75874. IDH1 R132H reductase, diaphorase/resazurin fluorescence, 60 min. inhibition, % at 10 µM. hit rate 0.18% among 70,000; in the data active means inhibition above about 34%; inconclusive means no clear call, values can overlap the other calls; inactive means below about 11%;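 further: 0% = DMSO and 100% = no enzyme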
Target sequence (O75874 whole entry R132H): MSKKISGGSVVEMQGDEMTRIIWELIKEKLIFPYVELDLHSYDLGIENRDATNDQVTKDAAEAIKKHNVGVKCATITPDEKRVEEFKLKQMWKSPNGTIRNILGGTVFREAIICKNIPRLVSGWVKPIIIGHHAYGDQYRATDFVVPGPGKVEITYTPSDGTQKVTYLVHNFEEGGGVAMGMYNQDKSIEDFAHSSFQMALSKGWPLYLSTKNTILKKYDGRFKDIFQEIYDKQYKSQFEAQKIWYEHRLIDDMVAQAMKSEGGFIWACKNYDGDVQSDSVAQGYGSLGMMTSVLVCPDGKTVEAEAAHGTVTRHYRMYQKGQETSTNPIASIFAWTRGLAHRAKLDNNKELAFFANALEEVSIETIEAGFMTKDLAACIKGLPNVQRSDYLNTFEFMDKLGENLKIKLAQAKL
T cruzi growth-1 = inhibitors of T. cruzi proliferation; AID 624255; T. cruzi beta-gal in NIH3T3, GalScreen luminescence, 90 h; inhibition, % at 8.34 µM; hit rate 5.9% among 77,000;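 active means mean inhibition above about 93%, with at least 55% of replicates each passing it, limit read from the data, passing the limit was not always enough; inconclusive means only one of those two conditions holds; inactive means neither condition holds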
Pf Dd2 growth = P. falciparum Dd2 growth inhibition. SYBR Green, 72 h; active compounds read low. activity change, % at 10 µM. hit rate 2.3% among 94,000; in the data active means activity change below about -80%; inconclusive means no clear call, values can overlap the other calls
T cruzi growth-2 = inhibitors of T. cruzi proliferation. AID 651739. inhibition, % at 8.35 µM. T. cruzi beta-gal in NIH3T3, GalScreen luminescence, 90 h. shares compounds with T cruzi growth-1. hit rate 72% among 5,600;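 active means mean replicate inhibition above about 95% and at least 55% of replicates individually reaching it, limit read from the data; inconclusive means only one of the two criteria is met; inactive means neither criterion is met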
T cruzi growth-3 = inhibitors of T. cruzi proliferation | T. cruzi beta-gal in NIH3T3, GalScreen luminescence, 90 h | shares compounds with T cruzi growth-1 | hit rate 21% among 5,600 | AID 651740 | inhibition, % at 2.09 µM;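 active means mean inhibition above about 95%, with at least 55% of replicates also reaching it, limit read from the data; inconclusive means meets just one of the two conditions; inactive means meets neither condition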;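 further: plate controls were neutral control median for no effect and positive control median for full effect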
3T3 cytotox = cytotoxicity in mouse NIH/3T3 fibroblasts | shares compounds with T cruzi growth-1 | NIH/3T3 viability, CellTiter-Glo ATP luminescence, 90 h | cytotoxicity (signal decrease), % at 8.35 µM | hit rate 14% among 5,600;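 active means mean signal decrease across replicates above about 35% based on untreated-well scatter, with enough replicates individually passing, limit read from the data; inconclusive means no rule stated though some were filed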;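 further: 0% = median of neutral control wells and 100% = median of positive control wells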
NIH3T3 tox 2 = NIH/3T3 (mouse) viability loss; shares compounds with T cruzi growth-1; AID 651744; hit rate 56% among 5,600; inhibition, % at 24.9 µM; NIH/3T3 viability, CellTiter-Glo ATP luminescence, 90 h;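 active means mean loss of cell viability signal at or above a set limit, and enough replicates individually reaching it; inconclusive means meets only the mean limit or only the replicate share; inactive means meets neither condition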;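 further: 0% = median of neutral control wells and 100% = median of positive control wells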
The depositor's hits bear a star; u = inconclusive; x = not tested or not shown.

SMILES	KDM4C inh	IDH1 mut inh	T cruzi growth-1	Pf Dd2 growth	T cruzi growth-2	T cruzi growth-3	3T3 cytotox	NIH3T3 tox 2
CCCC#Cc1ccc([C@H]2[C@@H](C#N)N(C(=O)C3CC3)[C@@H]2CO)cc1	-1.2	x	u	-26.1	102.7*	86.4	-28.8	15.4
CCCC#Cc1ccc([C@H]2[C@H]3CN(CC4CCOCC4)CCCCN3[C@H]2CO)cc1	0.7	x	64.8	-7.7	x	x	x	x
O=C(C[C@@H]1CC[C@H](NC(=O)Nc2cc(F)ccc2F)[C@H](CO)O1)NCc1ccc2c(c1)OCO2	0.7	0.0	-8.0	-6.9	x	x	x	x
O=C(c1ccccn1)N1C[C@@H]2[C@H](c3ccccc31)[C@H](CO)N2C(=O)C1CCCC1	-3.0	x	75.8	9.3	x	x	x	x
COc1ccc(NC(=O)Nc2ccc3c(c2)C(=O)N([C@@H](C)CO)C[C@H](C)[C@@H](CN(C)S(=O)(=O)c2ccc(F)cc2)OCCCC[C@@H](C)O3)cc1	-0.6	x	74.4	u	x	x	x	x
CCc1c(O)nc(SCC(=O)Nc2ccccc2OC)n(-c2ccccc2)c1=O	x	-0.3	x	x	x	x	x	x
N#C[C@H]1[C@@H](c2ccc(C#Cc3cccc(F)c3)cc2)[C@@H](CO)N1C(=O)C1CCCC1	2.0	x	93.3	-14.8	x	x	x	x
CN(C)C(=O)c1cccc(-c2ccc3c(c2)[C@@H]2[C@@H](CCN2S(=O)(=O)c2ccccc2)[C@H](CO)N3)c1	-0.1	x	112.3*	-10.6	97.4*	80.4	22.7	23.2
CNC(=O)C[C@@H]1CC[C@H]2[C@@H](COC[C@@H](O)CN2Cc2ccncc2)O1	0.5	x	-13.6	5.3	x	x	x	x
COc1ccc(NC(=O)N(C)C[C@@H]2Oc3ncc(/C=C/c4ccccc4)cc3C(=O)N([C@H](C)CO)C[C@@H]2C)cc1	1.9	2.2	u	-57.0	x	x	x	x
C[C@@H]1CCCCO[C@H](CN(C)S(=O)(=O)c2ccccc2)[C@H](C)CN([C@@H](C)CO)C(=O)c2cc(NC(=O)Nc3ccccc3)ccc2O1	-0.1	0.0	51.0	-40.6	x	x	x	x
O=C(NCC[C@@H]1CC[C@@H](NC(=O)C2CCC2)[C@@H](CO)O1)Nc1ccc(Cl)cc1	-2.7	0.2	x	10.4	x	x	x	x
OC[C@H]1[C@H](c2ccc(-c3ccccc3F)cc2)[C@@H]2CN(Cc3cncnc3)CCCCN12	-0.7	x	107.9*	-24.3	107.7*	86.9	4.1	35.9*
CC(=O)c1cccc(NC(=S)NCc2cccnc2)c1	x	0.5	x	x	x	x	x	x
COc1ccccc1CNC(=O)c1cc2ccccc2oc1=O	x	0.3	x	x	x	x	x	x
C[C@@H]1CN([C@H](C)CO)C(=O)c2cc(NC(=O)Nc3ccc(F)cc3)ccc2O[C@@H](C)CCCCO[C@@H]1CN(C)Cc1ccc(C(F)(F)F)cc1	0.9	-2.8	100.1*	-82.2*	84.3	114.4*	2.8	7.8
O=C(NCCN1CCCC1)[C@H]1[C@H](CO)[C@H]2Cn3c(cccc3=O)[C@@H]1N2C(=O)c1ccccc1	0.5	x	95.9*	x	-7.0	-24.9	-8.8	-20.5
C[C@@H]1CCCCO[C@H](CN(C)S(=O)(=O)c2ccc(F)cc2)[C@H](C)CN([C@@H](C)CO)C(=O)c2cc(NC(=O)Nc3ccc4c(c3)OCO4)ccc2O1	-1.9	x	100.1*	-81.3*	102.2*	72.3	-18.3	12.3
Cc1ccc(S(=O)(=O)N2CC[C@@H]3[C@@H](CO)N(C)c4ccc(-c5cccc(C#N)c5)cc4[C@@H]32)cc1	-18.7	x	92.7	-6.6	x	x	x	x
Cc1ccc(S(=O)(=O)N(C)C[C@H]2OCCCC[C@@H](C)Oc3ccc(NC(=O)Nc4ccccc4)cc3C(=O)N([C@H](C)CO)C[C@H]2C)cc1	-1.2	-0.8	112.6*	-86.6*	109.2*	108.2*	-7.7	6.5
C[C@H](CO)N1C[C@H](C)[C@H](CN(C)C(=O)C2CCC2)Oc2cc(C#CCN(C)C)ccc2S1(=O)=O	-3.9	x	u	-20.0	113.7*	97.6*	-10.0	3.0
COCC(=O)N1CC2(C1)CN(Cc1cccc(OC)c1)[C@@H](CO)c1[nH]c3cc(OC)ccc3c12	-0.7	x	x	u	x	x	x	x
CNC[C@H]1Oc2cc(C#Cc3ccc(OC)cc3)ccc2S(=O)(=O)N([C@@H](C)CO)C[C@@H]1C	-3.7	-0.7	108.6*	-73.0	103.5*	94.3	-3.6	104.7*
C[C@H]1CN([C@@H](C)CO)S(=O)(=O)c2ccc(C#Cc3ccccc3F)cc2O[C@H]1CN(C)C(=O)Cc1ccccc1	-1.3	0.3	125.3*	-26.1	109.1*	65.5	25.5	103.1*
COc1ccc(S(=O)(=O)Nc2ccc3c(c2)CC(=O)N([C@@H](C)CO)C[C@@H](C)[C@H](CN(C)Cc2ccccc2)O3)cc1	-0.7	-0.3	113.0*	-25.7	108.2*	88.6	16.1	22.6
SMILES	KDM4C inh	IDH1 mut inh	T cruzi growth-1	Pf Dd2 growth	T cruzi growth-2	T cruzi growth-3	3T3 cytotox	NIH3T3 tox 2
O=C(Nc1cc(F)ccc1F)N1CCCCN2[C@H](CO)[C@H](c3ccc(-c4cncnc4)cc3)[C@H]2C1	0.2	x	112.1*	9.1	107.2*	25.3	-3.4	-16.0
COc1cccc(-c2ccc([C@H]3[C@@H](CO)N(C(=O)Cc4ccccc4)[C@H]3C#N)cc2)c1	-2.2	x	96.7*	-72.5	95.7*	98.5*	21.5	36.7*
CC(C)C#Cc1ccc([C@@H]2[C@H]3CN(S(=O)(=O)Cc4ccccc4)CCCCN3[C@H]2CO)cc1	0.1	x	101.0*	-23.7	98.3*	88.6	17.9	106.4*
C/C=C/c1ccc([C@H]2[C@@H](CNC(=O)CC3CC3)N(C(=O)CC)[C@H]2CO)cc1	0.1	x	102.5*	1.0	51.9	11.5	5.9	11.7
C[C@@H]1CN([C@H](C)CO)S(=O)(=O)c2ccc(C#Cc3ccccc3F)cc2O[C@@H]1CN(C)C(=O)Cc1ccccc1	x	-0.1	120.9*	-48.5	96.5*	99.0*	27.1	101.6*
OC[C@@H]1[C@H](c2ccc(C#Cc3cccnc3)cc2)[C@H]2CN(Cc3ccccc3F)CCCCN12	-0.6	x	114.2*	-75.0	102.2*	112.6*	49.9*	103.7*

Screening data as filed in PubChem BioAssay.
